The full list was thinned out, with hits kept by preference.
H69AR growth 86K = growth inhibitors of human H69AR lung tumor cells; H69AR lung tumor viability, ATP luminescence, 72 h; active compounds read low; viability, % at 10 µM; 85,000 compounds, 6% hits;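 active means viability at or below 40%; inactive means viability above 40%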;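 further: multidrug resistant small cell line overexpressing MRP-1 efflux transporter; 100% = mean luminescence of untreated control wells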
HCT116 bCat-KO = beta-catenin-lacking colon tumor cell growth suppression; HCT116 beta-catenin knockout viability, CellTiter-Glo, 60 h; active compounds read low; viability, % at 10 µM; 140,000 compounds, 1.5% hits;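 active means viability at or under a set limit, the compound median less 4 SD, cut at about 6% in these data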;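 further: 0% = Hyamine 1622 control at 20 µM and 100% = untreated cell control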
Lung fibro prol = blocks proliferation of human lung fibroblasts. LL 47 human lung fibroblast viability, ATP luminescence; active compounds read low. viability, % at 10 µM. 85,000 compounds, 1.1% hits;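 active means viability at or below 50% in the single dose screen; inactive means viability above 50%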;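 further: compound exposure lasted 72 h before the ATP readout; 100% = median luminescence of untreated cell-only wells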
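Assay system: human lung fibroblast line LL 47, low passage. Input: 1,150 fibroblasts seeded per well. Times: overnight cell rest, 72 h compound treatment at 37 °C. Evaluation: % viability of median cell-only signal. Technique: luminescent ATP detection, CellTiter-Glo. Control set: cell-only wells, no compound.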
HUVEC prolif 384 = inhibitors of human endothelial cell proliferation | HUVEC proliferation, CellTiter-Glo luminescence, 72 h; active compounds read low | viability, % at 10 µM (by protocol) | 86,000 compounds, 1.1% hits;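 active means viability at or below 30%; inactive means viability above 30%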;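 further: 100% = median luminescence of DMSO-only cell control wells on each plate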
PTEN del growth = suppresses growth of cells with PTEN deletion. HCT116 PTEN-null viability, CellTiter-Glo, 60 h; active compounds read low. viability, % at 10 µM. 140,000 compounds, 1.2% hits. AID 827;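 active means viability at or below a set limit, 4 SD under the median of all tested compounds, cut at about 3.7% in these data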;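 further: PTEN knockout HCT116 line with beta catenin targeted HCT116 as companion control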
Active calls of the source: *.

Results for Cc1ccc2[nH]c(=O)c(CN(CCN3CCOCC3)C(=O)Nc3ccc(F)cc3)cc2c1 ?
H69AR growth 86K: 39.2*; HCT116 bCat-KO: 65.3; Lung fibro prol: 95.8; HUVEC prolif 384: 90.2; PTEN del growth: 62.3

How did O=C(c1ccccc1OCc1ccccc1Br)N1CCN(c2ncccn2)CC1 do in these assays?
H69AR growth 86K: 28.3*; HCT116 bCat-KO: 50.9; Lung fibro prol: 74.1; HUVEC prolif 384: 72.6; PTEN del growth: 40.0

Results for CCOC(=O)C(C)Sc1nc(-c2cccs2)ccc1C#N (centres undefined) ?
H69AR growth 86K: 4.0*; HCT116 bCat-KO: 17.7; Lung fibro prol: 77.0; HUVEC prolif 384: 52.7; PTEN del growth: 20.4

How did COc1ccc(N=c2oc3c(OC)cccc3cc2C(=O)NCc2ccco2)c(OC)c1 do in these assays?
H69AR growth 86K: 100.0; HCT116 bCat-KO: 1.8*; Lung fibro prol: 76.8; HUVEC prolif 384: 62.9; PTEN del growth: 4.3

How did O=C1c2ccccc2C(=O)c2c1oc(C(F)(F)F)c2C(=O)c1ccccc1 do in these assays?
H69AR growth 86K: 0.7*; HCT116 bCat-KO: 2.0*; Lung fibro prol: 3.1*; HUVEC prolif 384: 3.5*; PTEN del growth: 1.8*

How did Cc1cc(C)cc(NC(=O)CN2CCCN(S(=O)(=O)c3ccc(Br)s3)CC2)c1 do in these assays?
H69AR growth 86K: 53.4; HCT116 bCat-KO: 53.0; Lung fibro prol: 87.0; HUVEC prolif 384: 66.1; PTEN del growth: 58.1

How did CCCn1c(SCC(=O)Nc2nc(-c3ccc(OC)cc3)cs2)nc2c1c(=O)n(C)c(=O)n2C do in these assays?
HCT116 bCat-KO: 99.8; PTEN del growth: 96.9

How did CC(=O)OCCNc1cc(Sc2nc3ccccc3[nH]2)c2nonc2c1[N+](=O)[O-] do in these assays?
HCT116 bCat-KO: 1.6*; PTEN del growth: 1.5*

Results for CCOC(=O)c1nnc(-c2ccc(C)cc2)nc1Oc1ccccc1Cl ?
HCT116 bCat-KO: 85.5; PTEN del growth: 102.5

Results for O=C(Nc1ccc(Cl)cc1)/C(=C/c1cccc(O)c1)c1nc2ccccc2s1 ?
HCT116 bCat-KO: 2.2*; PTEN del growth: 1.9*

Results for CCOc1ccc(C(=O)CC(=O)C(=O)NCCc2ccc(OC)c(OC)c2)cc1 ?
HCT116 bCat-KO: 94.1; PTEN del growth: 91.8

How did Cc1ccc(S(=O)(=O)N2CCOCC2)cc1C(=O)OCC(=O)NC1CCS(=O)(=O)C1 (centres undefined) do in these assays?
HCT116 bCat-KO: 92.1; PTEN del growth: 99.5

Results for CC1CCN(CC(=O)N2c3ccccc3CCc3ccccc32)CC1 ?
HCT116 bCat-KO: 0.8*; PTEN del growth: 0.8*

What do the screens show for `Cn1c(C(=O)N2CCCC(C(=O)NCc3cccs3)C2)cc2sccc21` (centres undefined)?
H69AR growth 86K: 87.8; HCT116 bCat-KO: 85.4; Lung fibro prol: 93.1; HUVEC prolif 384: 89.3; PTEN del growth: 90.4

How did Cc1nn(-c2ccccc2)c2[nH]c(=O)c(CNc3ccc(N4CCOCC4)cc3)cc12 do in these assays?
H69AR growth 86K: 17.9*; HCT116 bCat-KO: 77.0; Lung fibro prol: 93.6; HUVEC prolif 384: 76.4; PTEN del growth: 93.4

What do the screens show for `CNC(=O)NC(=O)COC(=O)c1ccc(-n2c(C)ccc2C)cc1`?
HCT116 bCat-KO: 50.5; PTEN del growth: 46.4

What do the screens show for `CC1(C)CC(NC(=O)c2coc(=O)c(Br)c2)CC(C)(C)N1`?
H69AR growth 86K: 0.7*; HCT116 bCat-KO: 87.2; Lung fibro prol: 34.3*; HUVEC prolif 384: 81.0; PTEN del growth: 91.9

How did COc1ccc2c(c1)c1nc(SCC(C)C)n(CCO)c(=O)c1n2C do in these assays?
H69AR growth 86K: 80.7; HCT116 bCat-KO: 77.1; Lung fibro prol: 84.8; HUVEC prolif 384: 80.8; PTEN del growth: 63.1

What do the screens show for `CSc1n[nH]c(NCc2ccc(C)cc2)n1`?
H69AR growth 86K: 94.2; HCT116 bCat-KO: 96.7; Lung fibro prol: 93.8; HUVEC prolif 384: 92.4; PTEN del growth: 99.5

How did Cc1ccc(COc2ccc(/C=N/O)cc2)cc1 do in these assays?
HCT116 bCat-KO: 105.8; PTEN del growth: 98.1

How did COc1ccc2nc(SCC(=O)Nc3ccc(S(=O)(=O)N4CCCC4)cc3)c(C#N)cc2c1 do in these assays?
H69AR growth 86K: 6.0*; HCT116 bCat-KO: 72.6; Lung fibro prol: 100.1; HUVEC prolif 384: 90.6; PTEN del growth: 77.5

What do the screens show for `CCCCNC(=O)c1ccc2c(SCC(=O)O)c3c(nc2c1)CCCC3`?
HCT116 bCat-KO: 79.2; PTEN del growth: 101.7

How did Cc1ccc(/C=C/C(=O)c2ccccc(=O)c2O)c(C)c1 do in these assays?
HCT116 bCat-KO: 4.2*; PTEN del growth: 5.8

How did Cc1ccc(NC(=O)CSc2nnc(-c3ccc(S(=O)(=O)N4CCOCC4)cc3)n2C)cc1 do in these assays?
H69AR growth 86K: 97.5; HCT116 bCat-KO: 98.7; Lung fibro prol: 96.6; HUVEC prolif 384: 101.9; PTEN del growth: 109.5

Results for COc1ccc(C2=NOC(C(=O)NCc3cccs3)C2)cc1 (centres undefined) ?
H69AR growth 86K: 72.2; HCT116 bCat-KO: 95.1; Lung fibro prol: 96.2; HUVEC prolif 384: 54.1; PTEN del growth: 104.9

What do the screens show for `CCOc1cc(/C=N/NC(=O)Cn2nc([N+](=O)[O-])cc2C)cc(Br)c1OCc1ccccc1F`?
H69AR growth 86K: 8.3*; HCT116 bCat-KO: 18.9; Lung fibro prol: 50.8; HUVEC prolif 384: 29.7*; PTEN del growth: 13.1

How did CCCCC(CC)Cn1c2nc3ccccc3nc2c2c(=N)oc(C)nc21 (centres undefined) do in these assays?
H69AR growth 86K: 90.4; HCT116 bCat-KO: 4.5*; Lung fibro prol: 75.0; HUVEC prolif 384: 2.5*; PTEN del growth: 2.5*

How did O=C(C1=C(O)/C(=C/c2ccc(O)cc2)CCC1)C(F)(F)F do in these assays?
H69AR growth 86K: 28.6*; HCT116 bCat-KO: 65.5; Lung fibro prol: 98.6; HUVEC prolif 384: 82.8; PTEN del growth: 71.8

Results for CCOC(=O)CSc1n[nH]c(NC(=O)c2cccc(C(F)(F)F)c2)n1 ?
HCT116 bCat-KO: 79.8; PTEN del growth: 89.1

How did COc1ccccc1-c1cc(C(F)(F)F)nc(S(=O)(=O)CCCC(=O)N2CCOCC2)n1 do in these assays?
H69AR growth 86K: 0.3*; HCT116 bCat-KO: 1.3*; Lung fibro prol: 3.2*; HUVEC prolif 384: 44.6; PTEN del growth: 1.1*

What do the screens show for `COc1cccc(Oc2nnnn2-c2ccccc2)c1`?
HCT116 bCat-KO: 97.3; Lung fibro prol: 98.5; HUVEC prolif 384: 89.0; PTEN del growth: 105.8

What do the screens show for `O=C(CCl)Nc1cccc(-c2cnc3ccccc3n2)c1`?
H69AR growth 86K: 1.5*; HCT116 bCat-KO: 5.1*; Lung fibro prol: 2.7*; HUVEC prolif 384: 4.1*; PTEN del growth: 3.0*

What do the screens show for `COC(=O)/C=c1/s/c(=C(\C#N)C(=O)NCc2ccco2)n(-c2ccc(C)cc2)c1=O`?
H69AR growth 86K: 99.7; HCT116 bCat-KO: 89.0; Lung fibro prol: 104.5; HUVEC prolif 384: 95.8; PTEN del growth: 96.3

How did COc1ccc(OC)c(NS(=O)(=O)c2ccc(SC)cc2)c1 do in these assays?
H69AR growth 86K: 13.9*; HCT116 bCat-KO: 22.5; Lung fibro prol: 84.1; HUVEC prolif 384: 62.1; PTEN del growth: 26.9

Results for CCOC(=O)COc1ccc2nsnc2c1Cl ?
H69AR growth 86K: 84.4; HCT116 bCat-KO: 82.5; Lung fibro prol: 115.3; HUVEC prolif 384: 99.4; PTEN del growth: 96.5

Results for O=C(CCC1CCCCC1)Nc1ccccc1O ?
H69AR growth 86K: 94.9; HCT116 bCat-KO: 96.5; Lung fibro prol: 116.5; HUVEC prolif 384: 106.6; PTEN del growth: 94.0

Screening results (PubChem BioAssay)
